The nature of test [1]: reducers of endogenous Her2 protein level, primary screen, SKBR3 breast tumor cells, AlphaScreen, ATP viability (AID 461;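 active = Her2 level under about 52% in both replicate screens, with viability over 70% of control, limit read from the data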;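 as to Her2 level: lower value means less Her2 protein in the cells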;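 as to viability: percent of carrier control wells set as 100% viability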). To be noted: 18-24 h, measured here: SKBR3 viability, ATP luminescence, at 10 µM. On the technique in general: In Alpha technology, singlet oxygen from a donor bead excites a nearby acceptor bead.
Test [2] deals with Receptor tyrosine-protein kinase erbB-2 (Homo sapiens) (UniProt P04626). Described as above. The conditions noted are these: 18-24 h, at 10 µM, stronger effect = lower value.
Receptor tyrosine-protein kinase erbB-2 (Homo sapiens), sequence (P04626 whole entry, looked up): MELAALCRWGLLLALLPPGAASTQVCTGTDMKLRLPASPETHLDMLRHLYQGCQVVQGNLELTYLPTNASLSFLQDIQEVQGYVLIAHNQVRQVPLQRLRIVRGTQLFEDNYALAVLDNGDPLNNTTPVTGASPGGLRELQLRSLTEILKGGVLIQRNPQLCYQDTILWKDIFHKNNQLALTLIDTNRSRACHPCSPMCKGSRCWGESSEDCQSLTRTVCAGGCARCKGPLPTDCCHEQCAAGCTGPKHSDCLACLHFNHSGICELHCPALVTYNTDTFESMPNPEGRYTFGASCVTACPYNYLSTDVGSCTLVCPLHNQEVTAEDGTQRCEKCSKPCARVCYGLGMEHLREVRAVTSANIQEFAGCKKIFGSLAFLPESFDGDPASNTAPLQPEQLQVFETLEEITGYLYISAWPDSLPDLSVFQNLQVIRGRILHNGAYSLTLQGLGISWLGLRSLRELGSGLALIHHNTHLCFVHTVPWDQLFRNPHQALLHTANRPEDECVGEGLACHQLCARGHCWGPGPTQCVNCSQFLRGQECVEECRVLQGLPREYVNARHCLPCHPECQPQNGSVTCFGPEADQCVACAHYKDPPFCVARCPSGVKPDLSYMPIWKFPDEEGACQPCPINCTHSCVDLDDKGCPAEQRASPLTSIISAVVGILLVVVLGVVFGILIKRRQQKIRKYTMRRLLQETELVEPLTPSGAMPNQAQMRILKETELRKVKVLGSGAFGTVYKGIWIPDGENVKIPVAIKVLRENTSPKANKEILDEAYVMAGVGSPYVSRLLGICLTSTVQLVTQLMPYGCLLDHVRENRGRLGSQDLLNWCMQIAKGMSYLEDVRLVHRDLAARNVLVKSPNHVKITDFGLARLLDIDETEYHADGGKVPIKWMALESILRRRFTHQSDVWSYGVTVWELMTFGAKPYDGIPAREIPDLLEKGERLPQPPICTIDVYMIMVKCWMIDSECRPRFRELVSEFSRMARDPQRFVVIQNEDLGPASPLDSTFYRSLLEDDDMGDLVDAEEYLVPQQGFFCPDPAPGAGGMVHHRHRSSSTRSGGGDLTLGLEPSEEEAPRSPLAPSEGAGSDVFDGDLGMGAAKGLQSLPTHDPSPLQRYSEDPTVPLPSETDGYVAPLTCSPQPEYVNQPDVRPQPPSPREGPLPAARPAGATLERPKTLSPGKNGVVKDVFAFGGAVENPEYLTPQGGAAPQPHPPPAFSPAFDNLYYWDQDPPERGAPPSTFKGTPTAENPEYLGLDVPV
A short description of test [3]: SK-BR-3 cell growth inhibitors, pilot screen, 24 h, human (AID 572;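 active = viability at or below 10% of carrier control in both of two separate runs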;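 also: compound exposure lasted between 18 and 24 h rather than exactly 24 h; 100% = carrier-treated control wells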). To be noted: SK-BR-3 viability, CellTiter-Glo luminescence, at 10 µM, stronger effect = lower value. In general terms: In ATP-based viability assays light output follows the ATP content of the culture.
Test [4] is described as follows: HUVEC growth inhibition – cell-based, human, primary screen (AID 575;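 active = viability at or below 30% in both replicate assays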;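 also: 100% = median of untreated cell wells with 0.1% DMSO on each plate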). To be noted: HUVEC proliferation, CellTiter-Glo luminescence, 72 h; at 10 µM; stronger effect = lower value. The method in brief:
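Material: primary human umbilical vein endothelial cells / Schedule: 72 h exposure, 37 °C, 5% CO2, 30 min RT equilibration / Signal: ATP-based CellTiter-Glo luminescent read / Read-out basis: percent of median DMSO-control luminescence / Control set: 32 DMSO-only cell-control wells (high), 32 MePR drug-control wells (low) per plate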

Test [5] in a line: growth inhibitors of H69AR lung tumor, primary screen, human, duplicate replicates (AID 580;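 active = viability at or under a set limit in both replicates, limit being median viability minus 3 SD, cut at about 48% in these data, passing the limit was not always enough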;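 also: 100% = mean luminescence of untreated wells and 0% = no signal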). The conditions noted are these: H69AR lung tumor cells viability, ATP luminescence, 72 h; at 10 µM; stronger effect = lower value.
A short description of test [6]: reversal of MRP1-mediated doxorubicin resistance, pilot screen, H69AR cells, doxorubicin co-treatment (AID 601;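 active = viability loss from added drug above about 55%, and viability with drug at most 40%, in both replicates, limit read from the data, passing the limit was not always enough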). To be noted: CellTiter-Glo, 72 h, at 10 µM; for differential viability (reversal): stronger effect = higher value.
Test [7] is described as follows: 384-well plate pilot, post-Golgi transport modulator project, inhibition of yeast transport mutant growth (AID 636; in the data active = inhibition above about 31%). To be noted: absorbance 615 nm, about 18 h, stronger effect = higher value.
A short description of test [8]: growth suppression of yeast trafficking mutant, preliminary HTS, modulators of trafficking downstream of Golgi apparatus project, 1536-format plate, OD 615 nm (AID 637). To be noted: yeast transport mutant growth, absorbance 615 nm, 18 h; stronger effect = higher value.
[9] abbreviates: H69AR cells + 2 uM doxorubicin, measured here: viability with 2 uM doxorubicin, stronger effect = lower value.
Setting [10] is: H69AR cells, compound alone cytotoxicity.

We go through 14 compounds from PubChem BioAssay.

A word on the viability: it is a read-out of living cells in per cent, often relative to untreated cells. The inhibition is the relative decrease from the control value, in per cent.

The source made the active and inactive calls. Rule as the data show it, unless noted: active = inhibition above about 30%; inactive = the rest.

In the case of `COc1ccc(C(=O)CSc2nnc(C3CCCCC3)n2N)c(OC)c1`, the viability is 91.5% in test [1]; 91.5% (inactive) in test [3]; 119% (inactive) in test [4]; 83.3% (inactive) in test [5]; 81.3% in test [6] (setting [9]); 83.3% in test [6] (setting [10]). Besides, the Her2 level in test [2] was 105% (inactive). The differential viability (reversal) in test [6] (H69AR cells + 2 uM doxorubicin) is 2% (inactive). In addition, the inhibition is -4% (inactive) in test [7] and -6.23% (inactive) in test [8].
`COC(=O)c1ccc(-c2sc3nc(N4CCOCC4)c4c(c3c2N)CCCC4)o1`: the viability was 108% in test [1]; 108% (inactive) in test [3]; 74.4% (inactive) in test [4]; 91% (inactive) in test [5]; 92.2% in test [6] (setting [9]); 91% in test [6] (setting [10]). In test [2], the Her2 level is 104% (inactive). Also, the differential viability (reversal) in test [6] (H69AR cells + 2 uM doxorubicin) is -1.13% (inactive). Also, the inhibition in test [7] is -4% (inactive); in test [8] it was 27.3% (inactive).
`CCOC(=O)C1=C(C)N=C2SC(C)C(=O)N2C1c1cccc(F)c1` (stereo not given): the viability was 102% in test [1]; 102% (inactive) in test [3]; 85.2% (inactive) in test [4]; 87.5% (inactive) in test [5]; 86.7% in test [6] (setting [9]); 87.5% in test [6] (setting [10]). Besides, the Her2 level in test [2] is 89.5% (inactive). The differential viability (reversal) in test [6] (H69AR cells + 2 uM doxorubicin) was 0.855% (inactive). In addition, the inhibition in test [7] was -3.82% (inactive); in test [8], 1.13% (inactive).
Consider `CCN(C1CCCCC1)S(=O)(=O)c1ccc(OC)c(C)c1`, for which the viability was 99% in test [1]; 99% (inactive) in test [3]; 91.5% (inactive) in test [4]; 93.1% (inactive) in test [5]; 77.4% in test [6] (setting [9]); 93.1% in test [6] (setting [10]). Moreover, the Her2 level in test [2] was 108% (inactive). In addition, in test [6] (H69AR cells + 2 uM doxorubicin), the differential viability (reversal) is 15.7% (inactive). Moreover, the inhibition is -7.92% (inactive) in test [7] and -13% (inactive) in test [8].
With `O=C(O)CC1NC(=O)N(c2ccccc2)C1=O` (stereo not given), the viability in test [1] is 108%; in test [3] it was 108% (inactive); in test [4] it was 109% (inactive); in test [5] it was 99.3% (inactive); in test [6] (setting [9]), 91.5%; in test [6] (setting [10]) it was 99.3%. Also, the Her2 level in test [2] is 85% (inactive). Besides, in test [6] (H69AR cells + 2 uM doxorubicin), the differential viability (reversal) is 7.85% (inactive). The inhibition in test [7] is -5.33% (inactive); in test [8] it was 0% (inactive).
Take `O=S(=O)(c1ccccc1)c1nc(-c2cccs2)oc1NCC1CCCO1` (stereo not given): the viability was 84.5% in test [1]; 84.5% (inactive) in test [3]; 87.9% (inactive) in test [4]; 99.7% (inactive) in test [5]; 102% in test [6] (setting [9]); 99.7% in test [6] (setting [10]). The Her2 level in test [2] was 97% (inactive). The differential viability (reversal) in test [6] (H69AR cells + 2 uM doxorubicin) is -2.42% (inactive). The values for the inhibition in test [7] and in test [8] were 2.67% (inactive) and 10.7% (inactive), respectively.
Take `COc1ccc2oc(=O)c(C(=O)N3CCN(c4ccccc4F)CC3)cc2c1`: the viability in test [1] is 97.5%; in test [3], 97.5% (inactive); in test [4] it was 108% (inactive); in test [5], 88.1% (inactive); in test [6] (setting [9]), 97.6%; in test [6] (setting [10]), 88.1%. Moreover, in test [2], the Her2 level is 95.5% (inactive). In addition, the differential viability (reversal) in test [6] (H69AR cells + 2 uM doxorubicin) is -9.48% (inactive). The inhibition in test [7] is -6.4% (inactive); in test [8], -3.65% (inactive).
For `CS(=O)(=O)Nc1ccc(C(=O)NCc2ccco2)cc1`, the viability in test [1] was 88.5%; in test [3], 88.5% (inactive); in test [4] it was 104% (inactive); in test [5], 103% (inactive); in test [6] (setting [9]), 101%; in test [6] (setting [10]) it was 103%. In test [2], the Her2 level is 106% (inactive). The differential viability (reversal) in test [6] (H69AR cells + 2 uM doxorubicin) was 2.3% (inactive). For the same compound, the results for the inhibition in test [7] and in test [8] were -1.05% (inactive) and -5.16% (inactive), respectively.
Regarding `CCOCCn1cnc2sc(C(=O)NCC(=O)OCC)c(C)c2c1=O`, the viability in test [1] was 95.5%; in test [3] it was 95.5% (inactive); in test [4], 86.6% (inactive); in test [5], 86.8% (inactive); in test [6] (setting [9]), 88.7%; in test [6] (setting [10]) it was 86.8%. For the same compound, the Her2 level in test [2] was 90% (inactive). In addition, in test [6] (H69AR cells + 2 uM doxorubicin), the differential viability (reversal) is -1.89% (inactive). The inhibition is -2.37% (inactive) in test [7] and 2.9% (inactive) in test [8].
For the compound `COc1ccc(N2CCN(c3ccc(NC(=O)C4CCCCC4)cc3C#N)CC2)cc1`, the viability is 98% in test [1]; 98% (inactive) in test [3]; 78.6% (inactive) in test [4]; 93% (inactive) in test [5]; 90.4% in test [6] (setting [9]); 93% in test [6] (setting [10]). Also, the Her2 level in test [2] was 84% (inactive). The differential viability (reversal) in test [6] (H69AR cells + 2 uM doxorubicin) is 2.67% (inactive). Also, the inhibition in test [7] is -1.76% (inactive); in test [8], -2.22% (inactive).
Turning to `CCOC(=O)c1ccc(COC(=O)CCc2nc3ccccc3[nH]c2=O)o1`, the viability in test [1] was 92%; in test [3], 92% (inactive); in test [4], 100% (inactive); in test [5], 92.1% (inactive); in test [6] (setting [9]) it was 96.2%; in test [6] (setting [10]), 92.1%. Also, in test [2], the Her2 level was 96.5% (inactive). In test [6] (H69AR cells + 2 uM doxorubicin), the differential viability (reversal) was -4.18% (inactive). Further, the inhibition in test [7] was -1.32% (inactive); in test [8], 5.08% (inactive).
Turning to `Cc1noc(COc2ccccc2OCC(O)CNC(C)(C)C)n1` (stereo not given), the viability in test [1] is 101%; in test [3], 101% (inactive); in test [4] it was 103% (inactive); in test [5], 97% (inactive); in test [6] (setting [9]), 89.9%; in test [6] (setting [10]), 97%. Further, the Her2 level in test [2] is 89% (inactive). Also, the differential viability (reversal) in test [6] (H69AR cells + 2 uM doxorubicin) was 7.13% (inactive). Also, the inhibition in test [7] was -5.21% (inactive); in test [8] it was -9.37% (inactive).
As to `O=C(c1ccc(Cl)cc1)N1CCCCC(Sc2nnc(-c3ccc4c(c3)OCO4)o2)C1=O` (stereo not given), the viability in test [1] is 118%; in test [3], 118% (inactive); in test [4] it was 62% (inactive); in test [5] it was 88.5% (inactive); in test [6] (setting [9]) it was 91.9%; in test [6] (setting [10]), 88.5%. For the same compound, in test [2], the Her2 level was 76% (inactive). Besides, the differential viability (reversal) in test [6] (H69AR cells + 2 uM doxorubicin) is -3.4% (inactive). The inhibition in test [7] is -6.49% (inactive); in test [8], 5.56% (inactive).
In the case of `NC(=O)CSc1nnc(-c2cnccn2)n1-c1ccccc1`, the viability in test [1] was 114%; in test [3], 114% (inactive); in test [4] it was 103% (inactive); in test [5], 89.8% (inactive); in test [6] (setting [9]), 82.5%; in test [6] (setting [10]) it was 89.8%. Moreover, the Her2 level in test [2] was 97% (inactive). In test [6] (H69AR cells + 2 uM doxorubicin), the differential viability (reversal) is 7.27% (inactive). The inhibition in test [7] was -5.07% (inactive); in test [8], 1.13% (inactive).
